Compound activity from PubChem BioAssay.
Shown are actives, neighbours in structure and some others; about 1.8% of the full set was active somewhere.
PREPL inh: PREPL enzyme inhibitors, primary screen, biochemical, fluorescence polarization; 320,000 compounds, 0.68% hits; inhibition, % at 5.96 µM; recombinant PREPL, fluorescence polarization activity-based probe; in the data active = inhibition above about 43%;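 note: 0% = enzyme with DMSO and 100% = wells lacking enzyme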
MT1-MMP act inh: blockers of MT1-MMP proenzyme processing, primary screen, HT1080 RFP-PRO-GFP cells, GFP/RFP fluorescence | Matrix metalloproteinase-14 (Homo sapiens), P50281 | 360,000 compounds, 0.061% hits | GFP/RFP ratio change, % at 20 µM | GFP/RFP ratio fluorescence, overnight; percent of plate control window, DMSO zero;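 active = GFP/RFP ratio change of at least 30% with cell ATP level not reduced by more than half and red fluorescence within 50% of control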
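Material: RFP-PRO-GFP reporter HT1080 cells. Dosing: single-point 20 µM compound, 1% DMSO. Controls: DMSO and RFP-L50D-GFP cell wells. Timing: cells overnight before dosing, compound overnight, 37 °C, 5% CO2. Measure: GFP/RFP fluorescence ratio.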
eLon inh: inhibitors of E. coli Lon protease, primary screen, biochemical, fluorescence polarization. P0A9M0. purified E. coli Lon protease. inhibition, % at 7.94 µM. 360,000 compounds, 0.42% hits; in the data active = inhibition above about 13%, passing the limit was not always enough;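 note: 0% = enzyme with probe and DMSO and 100% = no enzyme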
SKN-1 inh: suppressors of acrylamide-induced Pgst-4::GFP reporter in worms, primary screen, SKN-1 inhibitor project, whole organism, uHTS, GFP/RFP fluorescence ratio, strain VP596. C. elegans VP596 Pgst-4::GFP/RFP ratio, 24 h. 360,000 compounds, 0.49% hits. inhibition, % at 21.8 µM;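 active = interference check ratio from 0.5 to 1.5 plus GFP to RFP signal ratio inhibition reaching or exceeding a fixed threshold, cut at about 30% in these data, passing the limit was not always enough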
hiPSC survival: enhancers of single-cell hiPSC survival, primary screen, ATPlite luminescence; 100% = ROCK inhibitor wells, 0% = DMSO; AID 602274, 2012; survival enhancement, % at 20 µM; 360,000 compounds, 0.044% hits; in the data active = survival enhancement above about 18%;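 note: cells exposed to compounds for 16 hours before the ATP read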
TbMetRS inhib: T. brucei MetRS inhibitors, primary screen, biochemical, luminescence; methionyl-tRNA synthetase (Trypanosoma brucei brucei); purified T. brucei MetRS, ATP depletion, Kinase-Glo luminescence; inhibition, % at 11.9 µM; 360,000 compounds, 0.4% hits;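 active = inhibition above a per-plate cutoff of the control wells' mean inhibition plus 3 SD, cut at about 5.5% in these data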;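 note: 0% = DMSO wells median and 100% = median of wells with control inhibitor compound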
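System: purified T. brucei MetRS enzyme / Detection: Kinase-Glo luciferase luminescence reporting remaining unconsumed ATP / Medium: HEPES buffer with MgCl2, KCl, DTT, spermine, BSA, pyrophosphatase / Replication: singlicate, one well per compound / Evaluation: percent inhibition relative to median high and low control wells / Schedule: 2 h aminoacylation at 25 °C after 15 min preincubation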
Active calls of the source: *; nt = no result shown.

SMILES	PREPL inh	MT1-MMP act inh	eLon inh	SKN-1 inh	hiPSC survival	TbMetRS inhib
Cc1cc(F)ccc1S(=O)(=O)N1CCCOC1CNC(=O)C(=O)NCc1ccc2c(c1)OCO2 (centres undefined)	11	2	-9	37*	0	0
CCC(CO)Oc1cc(NCc2ccc(C)c(C)c2)c2ncn(C(C)C)c2c1 (centres undefined)	42	5	8	25	6	0
Cn1c(=O)c2cc(NC(=S)NCc3ccccc3F)ccc2n1Cc1ccccc1	nt	7	9	16	-3	1
Clc1ccc(N2CCN(/N=C/c3cccnc3)CC2)cc1	21	4	-5	66*	0	0
COc1ccccc1N=Nc1c(O)[nH]c2ccc(Br)cc12	6	-41	-16	50*	0	0
O=C(NNC(=S)NCCc1ccccc1)c1ccc(Br)s1	-4	2	-3	0	-2	2
CN(C)CCCO[C@@H]1[C@H]2OC(C)(C)O[C@H]2O[C@@H]1[C@H](O)CO	6	6	-4	44*	-4	0
COC(=O)c1ccc(OC(=O)CS(=O)c2ccccc2[N+](=O)[O-])cc1 (centres undefined)	11	-4	-4	9	-1	0
Cc1ccc(C(=O)OC2OC(=O)C(Cl)=C2N2CCOCC2)cc1 (centres undefined)	43*	-1	-12	-10	-2	-2
CC1CN(S(=O)(=O)c2cccc(C(=O)OCC(=O)Nc3ccc4c(c3)OCO4)c2)CC(C)O1 (centres undefined)	13	-7	-5	44*	-2	0
CN(CCCN1CCOCC1)C(=O)c1cc(COc2cccc(C(F)(F)F)c2)on1	17	2	-6	45*	0	-1
CCOc1ccc(Nc2nc(Nc3ccc(O)cc3)nc(C)c2[N+](=O)[O-])cc1	5	5	-7	6	1	0
O=C1c2ccccc2CCc2ccc(Br)cc21	-2	-1	-7	36*	-2	0
CCCCSc1nnc(-c2c[nH]c3ccccc23)n1C	6	7	-14	2	1	2
Cc1cc(C)c2nc(C(F)(F)F)nc(N3CCN(C(=O)c4ccco4)CC3)c2c1	14	-10	9	36*	-3	0
CCN(C(=O)c1ccco1)c1nc(-c2ccc(OC)cc2)cs1	7	3	4	46*	2	-1
COCCCNC(=O)c1cn(C)c(=O)c2c1c1ccccc1n2C	1	3	-2	53	1	0
NC(=NC(=O)c1ccc(OCC(F)(F)F)nc1)c1ccc(Cl)cc1	2	-1	-15	16	0	-1
CC(=O)N1C(=O)C2(NCC(C)N2)c2ccccc21 (centres undefined)	nt	4	-7	9	0	0
NS(=O)(=O)c1ccc(NCc2cc(Cl)ccc2OCc2ccc(F)cc2)cc1	-58	-1	4	27	-1	1
CN(C)c1ccc(N=Nc2nccs2)cc1	nt	35	-15	56*	-5	0
C[C@H](CO)N1C[C@H](C)[C@@H](CN(C)C(=O)Nc2ccccc2)Oc2ccc(NC(=O)Cn3cnnn3)cc2C1=O	4	4	-9	-3	0	-1
Cc1cc(CC(C)C)n(-c2nc3ccccc3c(=O)n2OCc2ccccc2)n1	-7	nt	11	37*	4	-1
O=C(Nc1ccccc1)c1cnc[nH]1	-5	0	-6	31*	2	-2
COc1ccccc1CC(=O)Nc1ccccc1C(=O)O	18	-5	0	4	-3	0
O=C(c1ccc(-c2cccc(C(F)(F)F)c2)o1)N1CCOCC1	3	1	-1	45*	6	-1
CCCc1cc(C(=O)Nc2nccs2)cs1	-8	9	5	33*	-3	-1
COc1cccc(NC(=S)N(CCc2c(C)[nH]c3ccc(C)cc23)Cc2cccs2)c1	25	0	-10	1	-1	0
